In ChEMBL document CHEMBL4184148 (Bioorg Med Chem Lett, 2017):

What was measured:
[1] = biological target: Activated CDC42 kinase 1 (Homo sapiens) (UniProt Q07912); test: Binding affinity to wild-type human partial length TNK2 (S159 to D474 residues) expressed in Escherichia coli BL21 at 1 uM by Kinomescan method relative to control
[2] = biological target: Myosin light chain kinase (Homo sapiens) (UniProt Q32MK0); test: Binding affinity to wild-type human partial length MLCK (D488 to K800 residues) expressed in Escherichia coli BL21 at 1 uM by Kinomescan method relative to control
[3] = biological target: Leukocyte tyrosine kinase receptor (Homo sapiens) (UniProt P29376); test: Binding affinity to wild-type human partial length LTK (P422 to S744 residues) expressed in Escherichia coli BL21 at 1 uM by Kinomescan method relative to control
[4] = biological target: Ribosomal protein S6 kinase alpha-5 (Homo sapiens) (UniProt O75582); test: Binding affinity to wild-type human partial length N-terminal RPS6KA5 kinase domain 1 expressed in Escherichia coli BL21 at 1 uM by Kinomescan method relative to control
[5] = biological target: Serine/threonine-protein kinase D3 (Homo sapiens) (UniProt O94806); test: Binding affinity to wild-type human partial length PRKD3 (S543 to E863 residues) expressed in Escherichia coli BL21 at 1 uM by Kinomescan method relative to control
[6] = test system: Mast/stem cell growth factor receptor Kit (Homo sapiens), P10721 [V559D,V654A]; test: Binding affinity to human partial length KIT V559D/V654A double mutant (Y545 to D952 residues) expressed in Escherichia coli BL21 at 1 uM by Kinomescan method relative to control
[7] = biological target: Muscle, skeletal receptor tyrosine-protein kinase (Homo sapiens) (UniProt O15146); test: Binding affinity to wild-type human partial length MUSK (M553 to V869 residues) expressed in Escherichia coli BL21 at 1 uM by Kinomescan method relative to control
[8] = biological target: Serine/threonine-protein kinase pim-1 (Homo sapiens) (UniProt P11309); test: Binding affinity to wild-type human partial length PIM1 (A15 to K313 residues) expressed in Escherichia coli BL21 at 1 uM by Kinomescan method relative to control
[9] = biological target: Receptor tyrosine-protein kinase erbB-4 (Homo sapiens) (UniProt Q15303); test: Binding affinity to wild-type human partial length ERBB4 (L690 to K994 residues) expressed in Escherichia coli BL21 at 1 uM by Kinomescan method relative to control
[10] = biological target: Serine/threonine-protein kinase N2 (Homo sapiens) (UniProt Q16513); test: Binding affinity to wild-type human partial length PKN2 (E634 to C984 residues) expressed in Escherichia coli BL21 at 1 uM by Kinomescan method relative to control
[11] = biological target: Ribosomal protein S6 kinase alpha-3 (Homo sapiens) (UniProt P51812); test: Binding affinity to wild-type human partial length C-terminal RSK3 kinase domain 2 (V403 to K700 residues) expressed in Escherichia coli BL21 at 1 uM by Kinomescan method relative to control
[12] = biological target: Tyrosine-protein kinase Blk (Homo sapiens) (UniProt P51451); test: Binding affinity to wild-type human partial length BLK (G211 to L503 residues) expressed in Escherichia coli BL21 at 1 uM by Kinomescan method relative to control
[13] = biological target: Interleukin-1 receptor-associated kinase 4 (Homo sapiens) (UniProt Q9NWZ3); test: Binding affinity to wild-type human partial length IRAK4 (M1 to S460 residues) expressed in HEK293 cells at 1 uM by Kinomescan method relative to control; type: cell-based
[14] = biological target: Dual specificity tyrosine-phosphorylation-regulated kinase 1B (Homo sapiens) (UniProt Q9Y463); test: Binding affinity to wild-type human full length DYRK1B (M1 to S629 residues) expressed in Escherichia coli BL21 at 1 uM by Kinomescan method relative to control
Outline: (§1)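 Run as one kinome-wide competition binding panel with each compound at a single fixed concentration. Results were plotted as a kinome-wide selectivity map.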

[15] = biological target: Cyclin-dependent kinase 16 (Homo sapiens) (UniProt Q00536); test: Binding affinity to wild-type human partial length PCTK1 (G160 to A474 residues) expressed in HEK293 cells at 1 uM by Kinomescan method relative to control; type: cell-based
[16] = biological target: Tyrosine-protein kinase Tec (Homo sapiens) (UniProt P42680); test: Binding affinity to wild-type human partial length TEC (L341 to D620 residues) expressed in Escherichia coli BL21 at 1 uM by Kinomescan method relative to control
[17] = biological target: Rhodopsin kinase GRK1 (Homo sapiens) (UniProt Q15835); test: Binding affinity to wild-type human full length GRK1 (M1 to S563 residues) expressed in HEK293 cells at 1 uM by Kinomescan method relative to control; type: cell-based; outline: as §1
[18] = test system: Tyrosine-protein kinase ABL1 (Homo sapiens), P00519 [Q252H]; test: Binding affinity to human phosphorylated ABL1 Q252H mutant expressed in HEK293 cells at 1 uM by Kinomescan method relative to control; type: cell-based
[19] = biological target: Serine/threonine-protein kinase 32A (Homo sapiens) (UniProt Q8WU08); test: Binding affinity to wild-type human full length YANK1 (M1 to L396 residues) expressed in HEK293 cells at 1 uM by Kinomescan method relative to control; type: cell-based
Outline: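 Kinome-wide competition binding panel run by an outside provider, with each compound tested at a single concentration. Activity is read against the kinase panel.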

[20] = biological target: Glycogen synthase kinase-3 alpha (Homo sapiens) (UniProt P49840); test: Binding affinity to wild-type human full length GSK3A (M1 to S483 residues) expressed in Escherichia coli BL21 at 1 uM by Kinomescan method relative to control; outline: as §1
[21] = biological target: Glycogen synthase kinase-3 beta (Homo sapiens) (UniProt P49841); test: Binding affinity to wild-type human full length GSK3B (M1 to T433 residues) expressed in HEK293 cells at 1 uM by Kinomescan method relative to control; type: cell-based; outline: as §1
[22] = biological target: Mitotic checkpoint serine/threonine-protein kinase BUB1 (Homo sapiens) (UniProt O43683); test: Binding affinity to wild-type human partial length BUB1 (Q724 to K1085 residues) expressed in HEK293 cells at 1 uM by Kinomescan method relative to control; type: cell-based
[23] = biological target: G protein-coupled receptor kinase 4 (Homo sapiens) (UniProt P32298); test: Binding affinity to wild-type human full length GRK4 (M1 to C578 residues) expressed in Escherichia coli BL21 at 1 uM by Kinomescan method relative to control; outline: as §1
[24] = biological target: Dual specificity mitogen-activated protein kinase kinase 2 (Homo sapiens) (UniProt P36507); test: Binding affinity to wild-type human full length MEK2 (M1 to V400 residues) expressed in HEK293 cells at 1 uM by Kinomescan method relative to control; type: cell-based; outline: as §1
[25] = biological target: Insulin-like growth factor 1 receptor (Homo sapiens) (UniProt P08069); test: Binding affinity to wild-type human partial length IGF1R (L972 to D1294 residues) expressed in Escherichia coli BL21 at 1 uM by Kinomescan method relative to control

Compound: CCC(=O)Nc1ccc(C(=O)Nc2ccc(Nc3ncc4c(n3)N(C)c3ccc(C)cc3C(=O)N4C)cc2)cc1
- Activity [1]: 86%
- Activity [2]: 99%
- Activity [3]: 85%
- Activity [4]: 100%
- Activity [5]: 81%
- Activity [6]: 97%
- Activity [7]: 95%
- Activity [8]: 85%
- Activity [9]: 96%
- Activity [10]: 100%
- Activity [11]: 85%
- Activity [12]: 74%
- Activity [13]: 79%
- Activity [14]: 100%
- Activity [15]: 74%
- Activity [16]: 93%
- Activity [17]: 76%
- Activity [18]: 61%
- Activity [19]: 82%
- Activity [20]: 100%
- Activity [21]: 82%
- Activity [22]: 98%
- Activity [23]: 100%
- Activity [24]: 72%
- Activity [25]: 84%

Compound: C=CC(=O)Nc1ccc(C(=O)Nc2ccc(Nc3ncc4c(n3)N(C)c3ccc(C)cc3C(=O)N4C)cc2)cc1
- Activity [1]: 96%
- Activity [2]: 90%
- Activity [3]: 96%
- Activity [4]: 100%
- Activity [5]: 90%
- Activity [6]: 91%
- Activity [7]: 96%
- Activity [8]: 88%
- Activity [9]: 96%
- Activity [10]: 75%
- Activity [11]: 100%
- Activity [12]: 96%
- Activity [13]: 95%
- Activity [14]: 90%
- Activity [15]: 100%
- Activity [16]: 100%
- Activity [17]: 73%
- Activity [18]: 85%
- Activity [19]: 100%
- Activity [20]: 100%
- Activity [21]: 92%
- Activity [22]: 95%
- Activity [23]: 97%
- Activity [24]: 86%
- Activity [25]: 100%
